# High-throughput results deposited in PubChem by The Scripps Research Institute Molecular Screening Center.
# HTR1E agonist = 5-HT1E receptor agonists, primary screen, cell-based, HTS | 65,000 compounds, 0.69% hits | AID 574, 2007 | activation, % at 6 µM | CHO 5-HT1E Ga15 NFAT-bla reporter, FRET; 0% DMSO wells, 100% control agonist wells | 5-hydroxytryptamine receptor 1E (Homo sapiens), P28566;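 active means activation above a set limit, the screen-wide mean activation plus 3 SD, cut at about 8.5% in these data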;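 further: 100% = positive control agonist at 1 µM giving full maximal response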
# S1P1 ag-PAM = S1P1 agonists and agonism potentiators, primary screen, cell-based, primary and confirmation screens, CRE-bla reporter; Sphingosine 1-phosphate receptor 1 (Homo sapiens), P21453; S1P1 CRE-bla cells, forskolin, beta-lactamase FRET, potentiator mode; S1P1 agonist co-added at EC20, 2 nM; 100% = saturating reference agonist, 0% = basal; activation, % at 9.5 µM; 56,000 compounds, 0.57% hits; AID 449, 2006;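 active means activation above a cutoff set at the mean activation of all tested compounds plus 3 SD, cut at about 54% in these data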;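 further: forskolin at 4 µM as EC80 and the EC20 agonist is SEW2871; 100% = SEW2871 at its EC100 plus forskolin at EC80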
# Target sequence (P21453 whole entry, looked up): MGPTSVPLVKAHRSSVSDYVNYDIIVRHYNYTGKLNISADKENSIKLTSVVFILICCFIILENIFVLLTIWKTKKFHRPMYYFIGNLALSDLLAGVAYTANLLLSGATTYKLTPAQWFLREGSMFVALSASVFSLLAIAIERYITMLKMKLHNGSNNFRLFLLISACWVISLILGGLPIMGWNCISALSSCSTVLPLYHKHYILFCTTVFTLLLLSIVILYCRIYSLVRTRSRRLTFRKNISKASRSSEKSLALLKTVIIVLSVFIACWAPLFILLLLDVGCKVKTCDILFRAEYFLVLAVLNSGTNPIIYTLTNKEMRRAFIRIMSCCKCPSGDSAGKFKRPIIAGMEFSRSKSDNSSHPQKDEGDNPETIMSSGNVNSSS
# 5-HT1A blocker = human 5-HT1a receptor antagonists, primary screen, cell-based, CHO, Ga15 NFAT-bla reporter. 62,000 compounds, 0.68% hits. CHO 5-HT1a Ga15 NFAT-bla reporter, antagonist mode. 5-hydroxytryptamine receptor 1A (Homo sapiens), P08908. inhibition, % at 10 µM;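 active means inhibition above the mean of all tested compounds plus 3 SD, cut at about 43% in these data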;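 further: receptor stimulated by 5-CT agonist at 100 nM near EC80; beta-lactamase reporter measured by ratiometric fluorescence of a cleavable substrate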
# HTR1E antagonist = 5-HT1E receptor antagonists, primary screen, cell-based, HTS | inhibition, % at 6 µM | AID 571, 2007 | 5-hydroxytryptamine receptor 1E (Homo sapiens), P28566 | 65,000 compounds, 0.99% hits | CHO 5-HT1E Ga15 NFAT-bla reporter, FRET, antagonist;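 active means inhibition above a set limit, the mean inhibition across every tested compound plus 3 SD, cut at about 29% in these data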;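 further: signal is the 460 over 535 nm emission ratio of beta-lactamase substrate; 0% = agonist plus DMSO wells and 100% = wells without agonist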
# S1P3 ag = human S1P3 receptor agonists, primary screen, cell-based, primary and confirmation, NFAT-BLA reporter; Sphingosine 1-phosphate receptor 3 (Homo sapiens), Q99500; S1P3 NFAT-BLA reporter cells, agonism, FRET ratio; relative to 1 µM S1P, basal subtracted; activation, % at 4.5 µM; 60,000 compounds, 0.1% hits;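 active means activation above the screen-wide mean plus 3 SD, cut at about 4.5% in these data, passing the limit was not always enough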
#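 Benchmarks: high control 1 µM S1P / System: stable CHO line with human S1P3, Gα16, NFAT-BLA reporter / Dosing: single compound concentration, 4.5 µM final / Timing: 4 h compound at 37 °C, 2 h substrate at RT / Measured by: FRET β-lactamase substrate fluorescence, excitation 405 nm, 460/535 nm emission ratio, background-subtracted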
# 5HT1a ag = human 5-HT1a receptor agonists, primary screen, cell-based, CHO, Ga15 NFAT-bla reporter | 65,000 compounds, 0.56% hits | activation, % at 10 µM | 5-hydroxytryptamine receptor 1A (Homo sapiens), P08908 | CHO 5-HT1a Ga15 NFAT-bla reporter, FRET ratio; 0% basal, 100% maximal reference agonist | AID 567, 2006;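 active means activation above the screen-wide mean activation plus 3 SD, cut at about 19% in these data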;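 further: 0% = DMSO wells and 100% = 5-CT at EC100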
# * = called active by the depositor; . = no result shown. Only some compounds are listed: those with a hit (about 3% of all), similar ones and a draw of the others.
SMILES,HTR1E agonist,S1P1 ag-PAM,5-HT1A blocker,HTR1E antagonist,S1P3 ag,5HT1a ag
COc1cccc(OCCN2CCN(c3ncnc4c3cnn4-c3ccccc3)CC2)c1,0.2,-0.6,.,-9.7,-4.2,5.6
CCn1c(Cc2ccccc2)nnc1SCC(=O)Nc1ccc(N2CCOCC2)c(Cl)c1,0.9,.,-4.5,-0.3,-1.3,0.6
CCN1CCN(c2nc(-c3cccnc3)nc3ccccc23)CC1,13.0*,0.1,-2.6,6.7,-0.1,3.7
Fc1ccc(-c2nnc3ccc(N4CCc5ccccc5C4)nn23)cc1,0.9,-47.2,-10.9,9.2,0.0,1.7
CCCc1cc(C(N)=O)c(NC(=O)c2cc(C)on2)s1,-0.6,15.0,15.9,-3.8,-0.6,0.8
COc1cc(C2C(C#N)=C(C)NC3=C2C(=O)c2ccccc23)cc(OC)c1OC (centres undefined),1.0,-46.9,63.1*,82.3*,-0.9,-4.3
O=C(NCC(=O)N(c1ccc2c(c1)OCCO2)C(C(=O)NC1CCCC1)c1ccco1)c1ccco1 (centres undefined),0.4,6.0,-3.4,-0.2,-0.4,-3.2
Cc1[nH]c2ccc(Br)cc2c(=O)c1CN1CCCCC1,-1.8,19.7,7.2,9.3,-0.5,104.3*
CCn1cc(C(=O)NCC(=O)OC)c2cc(OC)c(OC)cc2c1=O,-0.3,.,2.3,4.4,.,0.5
O=c1cc(-c2c(F)c(F)c(F)c(F)c2F)oc2c(F)c(F)c(F)c(F)c12,-1.6,.,99.2*,102.4*,.,-9.6
Oc1ccc(CN2CCN(Cc3ccccc3)CC2)c2cccnc12,1.0,-10.7,19.9,30.2*,-0.6,-3.1
CN(C)c1ccc(NC(=O)Cn2c(=O)n(Cc3ccccc3)c(=O)c3ccccc32)cc1,-0.7,.,3.3,6.3,.,-0.1
CCNC(=O)CN(C1CCCCC1)S(=O)(=O)c1ccc(F)cc1,-0.8,.,7.2,-5.5,.,0.5
Cn1c(SCC(=O)Nc2ccc(N3CCOCC3)c(Cl)c2)nnc1-c1ccccc1,-0.7,89.2*,-2.4,-11.8,-1.2,-1.0
CN1/C(=C\C(=O)c2ccco2)C(C)(C)c2ccccc21,1.2,25.8,19.4,5.6,1.6,3.7
CC1C(O)=C(c2nc3ccccc3[nH]2)C(=N)N1c1ccccc1 (centres undefined),-1.1,.,19.5,2.6,-1.6,-1.9
CCC(c1nnc(SCC(=O)Nc2ccc(C(=O)Nc3ccccc3OC)cc2)o1)N(C)C (centres undefined),0.1,7.8,-7.6,-9.9,-0.7,-1.1
Cc1cccc(-c2nc(CS(=O)CC(=O)NC3CCCC3)c(C)o2)c1 (centres undefined),-0.1,13.0,-3.4,13.2,-0.9,36.8*
CCOC(=O)c1c(COc2ccccc2)oc2ccc(O)cc12,-0.5,-0.3,20.1,8.2,-1.6,0.2
COc1ccccc1C(=O)Nc1ccc(C(=O)O)cc1,-0.2,-22.7,0.4,-8.7,0.3,74.0*
COc1cc(C2Nc3cccc4cccc(c34)N2)cc(OC)c1OC(C)=O,-1.4,-9.6,.,-0.8,-1.2,-2.7
O=C(Nc1cccc2cccnc12)c1cccnc1,-1.8,.,3.7,3.0,-0.3,39.2*
COc1cccc(N2CCN(c3ncnc4c3[nH]c3ccccc34)CC2C)c1 (centres undefined),-0.2,127.0,.,91.4*,-4.1,3.5
COc1ccccc1N1CCN(CCCNC(=O)Nc2ccccc2C)CC1,2.7,.,82.3*,8.6,.,-0.3
COc1ccc(C2=Nn3c(nnc3-c3cccnc3)SC2)cc1OC,-0.2,-52.1,.,33.8*,1.9,1.3
CCN(Cc1ccccc1)C(c1ccccn1)c1nnnn1C(C)(C)CC (centres undefined),-1.0,-4.1,45.3*,0.6,-0.6,-0.7
